The results in this text go back to ChEMBL document CHEMBL1687758, “Azithromycin alters macrophage phenotype and pulmonary compartmentalization during lung infection with Pseudomonas” (2010).

Molecules are shown by their SMILES. Activity calls are given as the source filed them. No cut-off for these calls is given here.

Experiment [1] concerns Mus musculus. The experiment in a line: Immunomodulatory activity in Pseudomonas aeruginosa M57-15 infected C57BL/6 mouse lung assessed as CD11b+c+ cell expression level in lung digest at 0.16 g/kg, po measured after 3 days by flow cytometry (reference value: 8.63 +/- 0.53 %). The class given is functional. A digest of the protocol: (§1)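 Oral gavage of 0.16 g/kg daily (2% methylcellulose vehicle) began 4 days before intratracheal bead infection (1 × 105 to 2 × 10^5 CFU). On days 3, 7 and 14, cells were taken from lavage (0.3 mM EDTA buffer) and from collagenase/DNase lung digest (1 h, 37°C). Cells were stained for CD11b, CD11c, Gr-1, CD4, CD80, MHC-II and MR, with more than 50,000 events acquired. Counts were gated percent × manual cell count.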

Experiment [2] concerns Mus musculus. Kind of experiment: Immunomodulatory activity in Pseudomonas aeruginosa M57-15 infected C57BL/6 mouse lung assessed as CD11b-c+ cell expression level in lung lavage fluid at 0.16 g/kg, po measured after 3 days by flow cytometry (reference value: 47.01 +/- 33.74 %). The format is functional. The method, boiled down:
as §1

For experiment [3], the system named is Mus musculus. The experiment in a line: Immunomodulatory activity in Pseudomonas aeruginosa M57-15 infected C57BL/6 mouse lung assessed as reduction of CD11b- and Gr-1+ cells infiltration in lung lavage fluid at 0.16 g/kg, po measured after 7 days by flow cytometry. To be noted: in the assay text read “lung digest” for “lung lavage fluid”. The class given is functional, organism-based. A digest of the protocol:
as §1

The test system of experiment [4] is Mus musculus. Kind of experiment: Immunomodulatory activity in Pseudomonas aeruginosa M57-15 infected C57BL/6 mouse lung assessed as CD11b+c+ cell expression level in lung lavage fluid at 0.16 g/kg, po measured after 14 days by flow cytometry (reference value: 5.42 +/- 5.34 %). The format is functional. A digest of the protocol:
as §1

For experiment [5], the system named is Mus musculus. Kind of experiment: Immunomodulatory activity in Pseudomonas aeruginosa M57-15 infected C57BL/6 mouse lung assessed as up-regulation of CCR7 expression in CD11+ Gr1- cells in lung digest at 0.16 g/kg, po measured after 7 days by flow cytometry. The class given is functional, organism-based. A digest of the protocol: as §1
Experiment [6] has as its system Mus musculus. Kind of experiment: Immunomodulatory activity in Pseudomonas aeruginosa M57-15 infected C57BL/6 mouse lung assessed as decrease of CCL2 production in CD11b+ cells in lung lavage fluid at 0.16 g/kg, po measured after 7 days by flow cytometry. The format is functional, organism-based. The method, boiled down:
(§2)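 The first 1-ml lavage wash was frozen at −80°C. Samples diluted 5-fold were incubated 3 h at room temperature with capture beads for a cytometric bead array (IL-12p70, CCL2, TNF-α, IL-10, IFN-γ, IL-6) plus a PE-conjugated detection antibody. Fluorescence was read by flow cytometry against standard curves. Mice had daily oral 0.16 g/kg from 4 days before intratracheal infection.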

For experiment [7], the system named is Mus musculus. Kind of experiment: Immunomodulatory activity in Pseudomonas aeruginosa M57-15 infected C57BL/6 mouse lung assessed as decrease of IL-10 production in CD11b+ cells in lung digest at 0.16 g/kg, po measured after 7 days by flow cytometry. The class given is functional, organism-based. The method, boiled down:
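Lung digest cells (2 × 106) were stimulated for 4 h with 50 ng/ml PMA and 500 ng/ml ionomycin plus 10 μg/ml brefeldin A. They were surface-stained for CD11b/CD11c, fixed in 4% formalin, permeabilized with 0.05% saponin, Fc-blocked, and stained for intracellular TNF-α and IL-10 for flow cytometry. Mice were dosed at 0.16 g/kg by daily oral gavage from 4 days before infection.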

In a further experiment the test system is Pseudomonas aeruginosa. The experiment in a line: Antibacterial activity against Pseudomonas aeruginosa M57-15 infected in C57BL/6 mouse assessed as effect on host weight loss at 0.16 g/kg, po measured up to 14 days. The format is functional, organism-based. A digest of the protocol:
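Dosing was 0.16 g/kg daily by oral gavage in 2% methylcellulose, or vehicle, from 4 days before intratracheal bead infection (1 × 105 to 2 × 10^5 CFU). Body weight was followed over the study and compared with a sham-infected group. Groups had 3 to 6 mice, and each experiment was repeated at least three times.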

The test system of experiment [8] is Mus musculus. The experiment in a line: Immunomodulatory activity in Pseudomonas aeruginosa M57-15 infected C57BL/6 mouse lung assessed as increase of mannose receptor expression in lung digest at 0.16 g/kg, po measured after 7 days by flow cytometry. The format is functional, organism-based. The method, boiled down: as §1
Experiment [9] deals with Mus musculus. Kind of experiment: Immunomodulatory activity in Pseudomonas aeruginosa M57-15 infected C57BL/6 mouse lung assessed as CD11b-c+ cell expression level in lung lavage fluid at 0.16 g/kg, po measured after 14 days by flow cytometry (reference value: 72.38 +/- 13.69 %). The format is functional. A digest of the protocol: as §1
The subject of experiment [10] is Mus musculus. Kind of experiment: Immunomodulatory activity in Pseudomonas aeruginosa M57-15 infected C57BL/6 mouse lung assessed as increase of arginase activity in lung digest at 0.16 g/kg, po measured after 7 days.
For experiment [11], the system named is Mus musculus. The experiment in a line: Immunomodulatory activity in Pseudomonas aeruginosa M57-15 infected C57BL/6 mouse lung assessed as CD11b-c+ cell expression level in lung lavage fluid at 0.16 g/kg, po measured after 7 days by flow cytometry (reference value: 72.59 +/- 16.30 %). The class given is functional. The method, boiled down:
as §1

Experiment [12] relates to Mus musculus. The experiment in a line: Immunomodulatory activity in Pseudomonas aeruginosa M57-15 infected C57BL/6 mouse lung assessed as CD11b+c+ cell expression level in lung digest at 0.16 g/kg, po measured after 14 days by flow cytometry (reference value: 6.6 +/- 1.86 %). The class given is functional. The method, boiled down: as §1
For experiment [13], the system named is Mus musculus. Kind of experiment: Immunomodulatory activity in Pseudomonas aeruginosa M57-15 infected C57BL/6 mouse lung assessed as increase of CD4+ T cell in lung lavage fluid at 0.16 g/kg, po measured after 7 to 14 days by flow cytometry. The class given is functional, organism-based. The method, boiled down:
as §1

In experiment [14] the test system is Mus musculus. Kind of experiment: Immunomodulatory activity in Pseudomonas aeruginosa M57-15 infected C57BL/6 mouse lung assessed as CD11b-c+ cell expression level in lung digest at 0.16 g/kg, po measured after 3 days by flow cytometry (reference value: 19.71 +/- 3.89 %). The format is functional. A digest of the protocol: as §1
Experiment [15] has as its system Mus musculus. The experiment in a line: Immunomodulatory activity in Pseudomonas aeruginosa M57-15 infected C57BL/6 mouse lung assessed as increase of CD4+ T cell in alveolar space at 0.16 g/kg, po measured after 7 days by flow cytometry. The class given is functional, organism-based. The method, boiled down:
as §1

Experiment [16] deals with Mus musculus. Kind of experiment: Immunomodulatory activity in Pseudomonas aeruginosa M57-15 infected C57BL/6 mouse lung assessed as CD11b+c- cell expression level in lung digest at 0.16 g/kg, po measured after 14 days by flow cytometry (reference value: 21.97 +/- 3.51 %). The format is functional. A digest of the protocol:
as §1

Experiment [17] concerns Mus musculus. Kind of experiment: Immunomodulatory activity in Pseudomonas aeruginosa M57-15 infected C57BL/6 mouse lung assessed as decrease of IL-12p70 production in CD11b+ cells in lung lavage fluid at 0.16 g/kg, po measured after 7 days by flow cytometry. The format is functional, organism-based. The method, boiled down:
as §2

The subject of experiment [18] is Mus musculus. Kind of experiment: Immunomodulatory activity in Pseudomonas aeruginosa M57-15 infected C57BL/6 mouse lung assessed as increase of MHC2 expression in CD11b+ Gr1+ cells in alveolar space at 0.16 g/kg, po measured after 7 days by flow cytometry. The format is functional, organism-based. A digest of the protocol:
as §1

The subject of experiment [19] is Mus musculus. Kind of experiment: Immunomodulatory activity in Pseudomonas aeruginosa M57-15 infected C57BL/6 mouse lung assessed as CD11b+c+ cell expression level in lung digest at 0.16 g/kg, po measured after 7 days by flow cytometry (reference value: 5.16 +/- 1.09 %). The class given is functional. A digest of the protocol:
as §1

Experiment [20] deals with Mus musculus. The experiment in a line: Immunomodulatory activity in Pseudomonas aeruginosa M57-15 infected C57BL/6 mouse lung assessed as CD11b+c- cell expression level in lung lavage fluid at 0.16 g/kg, po measured after 7 days by flow cytometry (reference value: 1.13 +/- 0.30 %). The class given is functional. A digest of the protocol:
as §1

Turning to `CC[C@H]1OC(=O)[C@H](C)[C@@H](O[C@H]2C[C@@](C)(OC)[C@@H](O)[C@H](C)O2)[C@H](C)[C@@H](O[C@@H]2O[C@H](C)C[C@H](N(C)C)[C@H]2O)[C@](C)(O)C[C@@H](C)CN(C)[C@H](C)[C@@H](O)[C@]1(C)O` [AZITHROMYCIN], the Activity with Mus musculus [1] is 7.44%; with Mus musculus [2], 34.84%; in the experiment with Mus musculus [4] it was 5.25%; with Mus musculus [9], 46.16%; in the experiment with Mus musculus [11], 38.47%; in the experiment with Mus musculus [12], 4.31%. Also, the Activity with Mus musculus [14] came to 20.92%; with Mus musculus [16], 15.55%; with Mus musculus [19], 17.1%; in the experiment with Mus musculus [20], 13.3%. Moreover, the outcome in the experiment on Mus musculus [3], in the experiment on Mus musculus [5], in the experiment with Mus musculus [6], with Mus musculus [8], in the experiment on Mus musculus [10] and in the experiment with Mus musculus [13] was Active. For the same molecule, the outcome with Mus musculus [15] and in the experiment with Mus musculus [18] was Active. Besides, the outcome in the experiment with Mus musculus [7], with Pseudomonas aeruginosa and with Mus musculus [17] was inactive.
